Screens (PubChem BioAssay)
Rows were chosen to be rich in hits. Some 4.1% of all compounds tested hit in one or more screens of this group.
MPTP inh – inhibitors of mitochondrial permeability transition pore. isolated mouse mitochondria, Ca2+ swelling absorbance, 30 min. inhibition, % at 10 µM. hit rate 1.4% among 360,000. AID 602449;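 active = inhibition of 50% or more, scaled per plate between neutral and stimulator controls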;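 also: 0% = DMSO wells given calcium and 100% = 1 mM EGTA wells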
MC4R antag cAMP – antagonists of human melanocortin 4 receptor (MC4R); P32245; MC4R-expressing cells, MTII-stimulated cAMP, LANCE TR-FRET; inhibition, % at 6.5 µM; hit rate 0.48% among 360,000;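 active = inhibition above its plate's cutoff, the mean of tested wells on that plate plus 3 SD, cut at about 29% in these data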;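 also: 0% = Melanotan II alone and 100% = Melanotan II plus saturating MCL0020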
Target sequence (P32245 whole entry, looked up): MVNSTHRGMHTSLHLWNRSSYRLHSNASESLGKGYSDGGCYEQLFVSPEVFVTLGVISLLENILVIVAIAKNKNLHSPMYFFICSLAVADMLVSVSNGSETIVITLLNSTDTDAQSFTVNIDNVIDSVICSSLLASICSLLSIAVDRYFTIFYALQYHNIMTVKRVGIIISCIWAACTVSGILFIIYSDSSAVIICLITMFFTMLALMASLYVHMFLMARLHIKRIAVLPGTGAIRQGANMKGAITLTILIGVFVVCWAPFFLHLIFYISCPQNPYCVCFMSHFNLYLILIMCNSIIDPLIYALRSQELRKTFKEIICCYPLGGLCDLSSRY
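Material: human MC4R-expressing U2OS cells. Probe or stimulus: Melanotan II challenge. Dosing: 6.5 µM single dose. Times: 30-min compound, 1-h challenge, 1-h detection, room temperature. Technique: TR-FRET with Eu-cAMP and labeled anti-cAMP, 671 nm. Replication: singlicate.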
MC4R barr agon – human MC4R agonism via beta-arrestin; U2OS MC4R beta-arrestin complementation, luminescence; percent of melanotan II response, DMSO zero; activation, % at 8.9 µM; hit rate 0.98% among 360,000; AID 540308;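 active = activation above a per-plate cutoff, the mean activation of sample wells on that plate plus 3 SD, cut at about 8% in these data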
ATG4B inhibitor – blocks human ATG4B protease cleavage of LC3 substrate; AID 504462; Q9Y4P1; hit rate 0.51% among 340,000; inhibition, % at 8.33 µM; ATG4B cleavage of LC3-PLA2, NBD-HPC fluorescence, 1 h; in the data active = inhibition above about 40%
SMARCA2 activ – increases SMARCA2 function in MMTV reporter cells; MG213 cells, MMTV-luciferase reporter, dexamethasone, overnight; activation, % at 9.1 µM; hit rate 1% among 370,000; AID 652017; in the data active = activation above about 7.8%;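 also: 0% = vehicle wells and 100% = reference activator wells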
Rh123 counter – membrane potential counter-screen of mitochondrial pore inhibitors; shares compounds with MPTP inh; isolated mitochondria, Rhodamine 123 fluorescence; inhibition, % at 10 µM; hit rate 78% among 5,000; AID 624504; in the data active = inhibition above about 22%;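 also: 0% = DMSO vehicle and 100% = positive control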
MPTP abs DR – dose response confirmation of mitochondrial permeability transition pore inhibitors; shares compounds with MPTP inh; isolated mitochondria swelling, absorbance; IC50, µM; hit rate 58% among 780; in the data active = IC50 below about 20 µM
MPTP cs DR – MPTP inhibitor counter-screen activity, dose response; hit rate 49% among 780; isolated mitochondria counterscreen, fluorescence read-out; IC50, µM; shares compounds with MPTP inh; in the data active = IC50 below about 80 µM
The depositor's hits bear a star; i = inactive; nt = not tested or not shown; ! = not confirmed by another sample.

SMILES	MPTP inh	MC4R antag cAMP	MC4R barr agon	ATG4B inhibitor	SMARCA2 activ	Rh123 counter	others
CC(C)(C)c1ccc(NC(=O)COc2ccc(-n3ccnc3)cc2)cc1	107*	11	1	1	-4	94*
c1ccc(COc2ccc(OCCCNC3CCCC3)cc2)cc1	90*	-5	7	-5	-2	-11	MPTP abs DR=3.1*;MPTP cs DR=43*
CC(C)(C)c1ccc(NC(=O)COC(=O)c2ccc(NS(=O)(=O)c3ccc(F)c(F)c3)cc2)cc1	60*	16	4	-6	-3	60*
Cc1nc(C(C)NC(=O)c2ccc(OC3CCN(Cc4ccccn4)CC3)cc2)c(C)s1 (stereo unspecified)	-2	6	-1	-5	-4	nt
COc1ccc(-c2nc3ccc(C)cn3c2NCc2ccccc2)cc1SC1CCCCC1	98*	13	1	10	nt	95*
Cc1nc2ccc(NS(=O)(=O)c3ccc(Br)cc3)cc2s1	81*	13	2	-8	-5	99*
O=C(OCc1ccccc1)N(CCCCN(CCCNCc1ccccc1)C(=O)OCc1ccccc1)CCCNCc1ccccc1	64*	8	4	-7	3	-6
O=C(Nc1ccncc1)c1ccc(Cl)cc1	2	0	1	-3	-3	nt
OCCNCc1ccc(OCc2ccc(Cl)cc2Cl)cc1	94*	4	-1	-1	-2	-6	MPTP abs DR=4.2*;MPTP cs DR=>80
CCCC[C@H](CN[C@@H](CNC)[C@H](C)CC)NCCC12CCC(CC1)C2	100*	1	0	10	1	-17	MPTP abs DR=6.1*;MPTP cs DR=>80
Cc1cc(C)c2sc(N(CCCN(C)C)C(=O)c3ccc(S(=O)(=O)N4CCc5ccccc5C4)cc3)nc2c1	72*	-1	39*	nt	nt	-12
O=C(c1cc(=O)c2ccccc2o1)N(Cc1ccccc1)C1CCS(=O)(=O)C1 (stereo unspecified)	1	-1	-1	-7	0	nt
Cn1c(SC(C(=O)Nc2ccc(F)cc2)c2ccccc2)nc2ccccc21 (stereo unspecified)	64*	11	2	-8	1	66*
O=C(/C=C/c1ccc(Cl)cc1Cl)NCCSCc1ccccc1	92*	2	0	10	1	82*
COC(=O)[C@]12C[C@H](CC(=O)NCc3ccc(OC)c(OC)c3)C(=O)N(Cc3ccc4c(c3)OCO4)C1=C[C@H](C(C)C)O[C@@H]2C1CC1	nt	nt	nt	nt	1	nt
O=C1[C@@H](CCc2ccccc2)[C@@H]2c3ccccc3C=NN2[C@@H]2c3ccccc3C=NN12	nt	nt	nt	nt	-2	nt
FC(F)(F)c1cnc(NNC(=S)Nc2ccc(Cl)cc2)c(Cl)c1	100*	23	0	-2	-8	92*
c1ccc(-c2csc3ncnc(NCC4COc5ccccc5O4)c23)cc1 (stereo unspecified)	97*	-26	-1	-4	-7	85*
Cc1ccc(CC(=O)Nc2ccc(F)c([N+](=O)[O-])c2)cc1	-1	7	-2	-3	-4	nt
Cc1[nH]nc(-c2ccc(O)cc2O)c1Oc1ccccc1	56*	-13	1	-12	-4	58*
O=C(N/N=C/c1ccc(Cl)c([N+](=O)[O-])c1)c1cc(-c2ccccc2)nc2ccccc12	68*	7	-2	10	1	75*
O=c1c2ccccc2nc(/C=C/c2ccccc2)n1CCCO	-1	4	0	1	-2	nt
O=C(NC(=S)Nc1nc(-c2cccc([N+](=O)[O-])c2)cs1)c1ccccc1Cl	4	-7	2	15	-3	nt
COc1cccc(NC(=O)Nc2ccc3nsnc3c2)c1	93*	15	5	-10	-1	87*
O=C(Nc1nc(Cc2ccccc2)c(-c2ccccc2)n1Cc1ccccc1)c1ccccc1	nt	nt	nt	nt	-5	nt
O=C(CNSc1ccc([N+](=O)[O-])cc1[N+](=O)[O-])OCc1ccccc1	nt	nt	nt	nt	0	nt
